Data set [1] in a line: Drug uptake in Sprague-Dawley rat plasma at 0.1 mg/kg, po qd administered via gavage measured 1 hr post last dose on day 14 by LC-MS/MS analysis. The class given is ADME, organism-based.
Data set [2] in a line: Drug uptake in Sprague-Dawley rat liver at 0.003 mg/kg, po qd administered via gavage measured 7 hrs post last dose on day 14 by LC-MS/MS analysis. The following applies: read-out: Drug uptake. The format is ADME, organism-based. In a few lines: (§1)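 Drug concentration in liver was quantified from tissue homogenates, so these are total levels. Unbound liver concentration was not determined.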

Data set [3] can be described thus: Oral bioavailability in rat at 1 mg/kg administered via gavage by LC-MS/MS analysis. The class given is ADME, organism-based. The following applies: in vivo. In a few lines: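 IV dosing used a solution in 75% PEG300:25% D5W for mouse and rat, and a solution in 20% PEG300, 5% solutol, 75% carbonate buffer pH 8 for dog. PO dosing used a suspension in 0.5% methylcellulose, 0.5% Tween80, 99% water for all three species.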

Data set [4] relates to Rattus norvegicus. As to the kind of experiment: In vivo agonist activity at FXR in Sprague-Dawley rat assessed as induction of BSEP mRNA level in liver at >0.1 mg/kg, po qd for 14 days measured 7 hrs post last dose on day 14 by qPCR analysis. The format is functional, organism-based.
Data set [5] is described as follows: Clearance in dog at 0.5 mg/kg, iv by LC-MS/MS analysis. The class given is ADME, organism-based, Canis lupus familiaris. The following applies: in vivo. In a few lines:
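Single IV dose given as a solution. Mouse received 5 mg/kg in 75% PEG300:25% D5W. Dog received 0.5 mg/kg in 20% PEG300, 5% solutol and 75% carbonate buffer pH = 8.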

Data set [6] in a line: Half life in rat at 3 mg/kg, iv by LC-MS/MS analysis. The format is ADME, organism-based. The following applies: in vivo. In a few lines: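 Single IV dose given as a solution. Mouse and rat received it in 75% PEG300:25% D5W. Dog received it in 20% PEG300, 5% solutol and 75% carbonate buffer pH = 8. Plasma was sampled for PK parameters.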
Data set [7] can be described thus: Drug uptake in Sprague-Dawley rat plasma at 3 mg/kg, po qd administered via gavage measured 1 hr post last dose on day 14 by LC-MS/MS analysis. The class given is ADME, organism-based.
A short description of data set [8]: AUC (0 to 24 hrs) in Sprague-Dawley rat at 1 mg/kg, po qd administered via gavage measured on day 1 by LC-MS/MS analysis. Details: dose 1 mg/kg, time < 24 hr, route oral. The following applies: in vivo. The class given is ADME, organism-based.
The subject of data set [9] is Rattus norvegicus. Put plainly: Drug metabolism in rat assessed as taurine conjugated metabolite formation at 3 mg/kg, iv or 1 mg/kg, po administered via gavage by LC-MS/MS analysis. The format is ADME, organism-based. Conditions: in vivo.
Data set [10] can be described thus: AUC (0 to 24 hrs) in Sprague-Dawley rat at 0.01 mg/kg, po qd administered via gavage measured on day 1 by LC-MS/MS analysis. The class given is ADME, organism-based. Details: dose 0.01 mg/kg, time < 24 hr, route oral. Conditions: in vivo.
Data set [11] has as its system Rattus norvegicus. As to the kind of experiment: In vivo agonist activity at FXR in po dosed Sprague-Dawley rat assessed as induction of SHP mRNA level in ileum administered as single dose measured 7 hrs post dose by qPCR analysis. The format is functional, organism-based. A general note: In qPCR the cycle at which signal appears reflects the starting amount.
The subject of data set [12] is Rattus norvegicus. As to the kind of experiment: Dose normalized AUC (0 to 24 hrs) in Sprague-Dawley rat at 0.1 mg/kg, po qd administered via gavage measured on day 1 by LC-MS/MS analysis. The format is ADME, organism-based. The following applies: in vivo.
The subject of data set [13] is Rattus norvegicus. Put plainly: In vivo agonist activity at FXR in po dosed Sprague-Dawley rat assessed as induction of SHP mRNA level in liver administered once daily for 14 days measured 7 hrs post last dose on day 14 by qPCR analysis. The class given is functional.
Data set [14] concerns Rattus norvegicus. Put plainly: In vivo agonist activity at FXR in Sprague-Dawley rat assessed as induction of BSEP mRNA level in liver at 0.003 mg/kg, po qd for 14 days measured 7 hrs post last dose on day 14 by qPCR analysis. The format is functional, organism-based.
A short description of data set [15]: Drug uptake in Sprague-Dawley rat liver at 0.03 mg/kg, po qd administered via gavage measured 1 hr post last dose on day 14 by LC-MS/MS analysis. The following applies: read-out: Drug uptake. The format is ADME, organism-based. A digest of the protocol: as §1
Data set [16] can be described thus: Drug uptake in Sprague-Dawley rat plasma at 0.3 mg/kg, po qd administered via gavage measured 1 hr post last dose on day 14 by LC-MS/MS analysis. The format is ADME, organism-based.

Calls of active or inactive are those of the source. The calls are words filed in the database; no cut-off is given here.

Broadly, the bioavailability is dose-corrected exposure relative to a reference, in per cent. One may read the clearance as the rate of elimination divided by the concentration. Low values mean a low capacity for elimination, high ones a high capacity for elimination. Usually half-life stands for the time in which the quantity being followed falls by half. The low end stands for fast loss, the high end for slow loss. By AUC(0-t) is commonly meant the area under the concentration-time curve up to a stated or last time point. A low value points to less exposure. By ED50 is commonly meant the dose at which the effect has come halfway, by size or by number of responders. With `O=C(O)c1cc(F)c2nc(N3C4CCC3CC(OCc3c(-c5ccccc5OC(F)(F)F)noc3C3CC3)C4)sc2c1` (stereo unspecified), the concentration at 1 h amounted to 3.95 nM in data set [1], 62.6 nM in data set [7], 11.9 nM in [15] and 6.84 nM in [16]. Besides, the concentration at 7 h in data set [2] was found to be 2.3 nM. In data set [3], the bioavailability came to 10%. The result in the data set with Rattus norvegicus [4] and in the data set on Rattus norvegicus [14] was Active. Moreover, in data set [5], the clearance was 1.5 mL/min/kg. The half-life in data set [6] was 3.7 h. Also, the area under the curve AUC(0-t) at 24 h was found to be 0.461 µM·h in data set [8] and 0.004 µM·h in data set [10]. Besides, in the data set on Rattus norvegicus [9], the Drug metabolism entry is “Metabolite_Notdetected”. The Activity entry in the data set with Rattus norvegicus [11] is “Dose-dependent effect”. In the data set on Rattus norvegicus [12], the AUC/dose was 410 nM·h. Further, the median effective dose (ED50) with Rattus norvegicus [13] worked out at 0.02 mg/kg.

The values above are taken from ChEMBL document CHEMBL4028903 (J Med Chem, 2017).
